TNAP act hi DEA: TNAP (human) activation, high acceptor | P05186 | purified TNAP, CDP-star luminescence, 1 M DEA, 30 min; hits give high values; 0 = EDTA background, 1 = DMSO-only activity | activation factor at 20 µM | 200,000 tested, under 10 active | AID 1136;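 active means activation factor at least 2 at 20 µM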
Target sequence (P05186 whole entry, looked up): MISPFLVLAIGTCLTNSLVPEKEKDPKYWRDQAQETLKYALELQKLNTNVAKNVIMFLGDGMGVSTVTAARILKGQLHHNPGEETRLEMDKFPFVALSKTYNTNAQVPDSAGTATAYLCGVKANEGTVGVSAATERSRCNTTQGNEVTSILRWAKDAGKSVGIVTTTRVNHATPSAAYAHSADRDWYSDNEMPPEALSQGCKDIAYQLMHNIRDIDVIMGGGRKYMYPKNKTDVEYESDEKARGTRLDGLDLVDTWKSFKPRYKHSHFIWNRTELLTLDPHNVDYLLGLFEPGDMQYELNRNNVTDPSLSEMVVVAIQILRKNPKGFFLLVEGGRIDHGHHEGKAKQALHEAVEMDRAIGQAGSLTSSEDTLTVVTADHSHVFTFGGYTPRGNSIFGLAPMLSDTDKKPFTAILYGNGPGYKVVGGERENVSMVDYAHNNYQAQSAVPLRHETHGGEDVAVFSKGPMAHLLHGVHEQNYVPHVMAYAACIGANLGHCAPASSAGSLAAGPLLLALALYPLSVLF
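Assay system: human TNAP; Input: enzyme diluted 1/800 final; Reagent: CDP-star luminogenic substrate at 100 µM final; Timing: 30 min, room temperature; Signal: luminescence; Evaluation: TNAP activation factor scaled between EDTA and DMSO control wells.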
HCT116 bCat-KO: beta-catenin-lacking colon tumor cell growth suppression; HCT116 beta-catenin knockout viability, CellTiter-Glo, 60 h; hits give low values; viability, % at 10 µM; hit rate 1.5% among 140,000; AID 818;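 active means viability at or under a set limit, the compound median less 4 SD, cut at about 6% in these data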
L major viab: reduces viability of Leishmania major promastigotes | resazurin fluorescence viability | inhibition, % at 10 µM | hit rate 9% among 200,000 | AID 1063; in the data active means inhibition above about 50%;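 further: promastigotes grown with compound for 44 hours at 28 °C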
TNAP inh noacc: TNAP (human) inhibition, acceptor-free conditions. P05186. AID 1012. hit rate 0.26% among 200,000. purified TNAP, CDP-star luminescence, 30 min. inhibition, % at 20 µM;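 active means tissue-nonspecific alkaline phosphatase inhibition above about 50% at 20 µM in the single-dose screen, limit read from the data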
PTEN del growth: suppresses growth of cells with PTEN deletion; HCT116 PTEN-null viability, CellTiter-Glo, 60 h; hits give low values; AID 827; viability, % at 10 µM; hit rate 1.2% among 140,000;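 active means viability at or below a set limit, 4 SD under the median of all tested compounds, cut at about 3.7% in these data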;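 further: PTEN knockout HCT116 line with beta catenin targeted HCT116 as companion control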
TNAP inh hi DEA: blocks human TNAP under high phosphate acceptor concentration. P05186. purified TNAP, CDP-star luminescence, 1 M DEA. hit rate 0.03% among 200,000. inhibition, % at 20 µM. AID 1135;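 active means over 50% inhibition of tissue-nonspecific alkaline phosphatase at 20 µM in the single-dose screen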
Of the large screens only hits and unclear results are named; the others gave an inactive call. Shown are actives, neighbours in structure and some others; about 9.6% of the full set was active somewhere.

COc1ccc(/C=N/N2CCN(C3c4ccccc4-c4ccccc43)CC2)cc1O	L major viab 67
COc1cc(CNCc2ccccn2)ccc1OCC(N)=O	none
COc1ccc(NC(=O)c2c(F)c(F)c(F)c(F)c2F)cc1Cl	none
O=c1c2cc(N3CCOCC3)ccc2[nH]c(=S)n1Cc1ccc(Cl)cc1	none
Cc1[nH]n(C2=NCCS2)c(=O)c1N=Nc1ccccc1	L major viab 80 (no result: HCT116 bCat-KO, PTEN del growth)
Oc1ccc(Br)cc1/C=N/Nc1nc(N2CCCCC2)nc(N2CCOCC2)n1	L major viab 91 (no result: HCT116 bCat-KO, PTEN del growth)
COc1ccccc1NC(=O)/C=C1\NC(=O)CS1	L major viab 88 (no result: HCT116 bCat-KO, PTEN del growth)
Cc1c(O)c2c3c(cccc3c1O)C(=O)N(c1ccccc1)C2=O	none
COc1ccc(-c2[nH]n(-c3ccc([N+](=O)[O-])cc3)c(=O)c2C=NCc2ccncc2)cc1	L major viab 99
CC(C)c1ccc2[nH]c(O)c(N=NC(=O)c3cccc(S(=O)(=O)N4CCCCC4)c3)c2c1	L major viab 98.8
CCOc1ccc(Oc2c(/C=N/NC(=O)C3CC3)c(C)nn2-c2ccccc2)cc1	none
COc1ccc(-n2cnc3scc(-c4ccccc4)c3c2=O)cc1	none (no result: HCT116 bCat-KO, PTEN del growth)
CC(C)(C)c1cc(CN2CCC(O)CC2)cc(C(C)(C)C)c1O	none
Cc1cc(=O)oc2ccc(OC(=O)CC(C)C)cc12	none (no result: HCT116 bCat-KO, PTEN del growth)
CC1CN(CC(=O)NN=C(c2ccccc2)c2ccccc2)CC(C)O1 (stereo not given)	none (no result: HCT116 bCat-KO, PTEN del growth)
COc1ccccc1C(=O)N(CCC1CCCN1C)c1nc2ccccc2s1 (stereo not given)	L major viab 99.7 (no result: HCT116 bCat-KO, PTEN del growth)
O=S(=O)(c1ccccc1)N(CC(O)Cn1c2ccccc2c2ccccc21)c1ccccc1 (stereo not given)	L major viab 100
COC(=O)c1cccc(NC(=O)CSc2nnc(C)n2C)c1	none (no result: HCT116 bCat-KO, PTEN del growth)
Cc1c(Cl)cccc1NC(=O)CCC(=O)N/N=C/c1ccc[nH]1	none
CCn1ccnc1CN1CCC(CO)(CCOc2ccccc2)CC1	none (no result: HCT116 bCat-KO, PTEN del growth)
COc1ccc(OC)c(NC(=O)CNC(=O)c2ccc([N+](=O)[O-])cc2)c1	none (no result: HCT116 bCat-KO, PTEN del growth)
O=C(NCC1CCCO1)c1ccc2c(=O)n(Cc3cccc(Br)c3)c(=S)[nH]c2c1 (stereo not given)	none (no result: HCT116 bCat-KO, PTEN del growth)
CCOC(=O)c1c(CSc2nc(C)cc(C)c2C#N)n(C)c2cc(Br)c(OC(C)=O)cc12	L major viab 96.0
CN(C)c1ccc(N=Cc2ccco2)cc1	L major viab 71
COc1ccc(-c2nn3c(-c4ccco4)nnc3s2)cc1OC	L major viab 88.4
COc1cccc(NC(=O)Nc2ccc3c(c2)N(C)C(=O)CS3)c1	L major viab 59
O=C(c1ccc(Cn2c(=O)[nH]c3ccccc3c2=O)cc1)N1CCN(c2ccc(F)cc2)CC1	L major viab 92
O=C1/C(=C\c2ccc(O)c(O)c2)C(c2ccccc2)=NN1c1ccccc1	L major viab 99, TNAP inh noacc 88 (no result: HCT116 bCat-KO, PTEN del growth)
C=CCc1ccccc1OCC(O)CN(C(C)C)C(C)C (stereo not given)	L major viab 99.7
Clc1ccc2nc(-c3ccccn3)c(Nc3ccc4c(c3)OCO4)n2c1	L major viab 99.9
CC(C)(C)c1ccccc1OCC(=O)NCCC(=O)O	L major viab 99
COc1ccc(OCC(=O)NNC(=O)c2nn(C)c(=O)c3ccccc23)cc1	none
COc1ccc(NC(=O)c2ccc3ccccc3n2)cc1S(=O)(=O)Nc1ccccc1Cl	L major viab 98
Cc1ccc(NC(=O)C(NC2CCCc3ccccc32)c2ccccc2)cc1Cl (stereo not given)	L major viab 58
COCCNC(=S)N1CCC(NC(=O)Nc2ccc(C)cc2)CC1	none (no result: HCT116 bCat-KO, PTEN del growth)
COc1ccc(NC(=O)COC(=O)c2ccc(S(=O)(=O)N(C)c3ccccc3OC)cc2)cc1OC	none (no result: HCT116 bCat-KO, PTEN del growth)
O=C(CCCCCn1c(=S)[nH]c2cc3c(cc2c1=O)OCO3)N1CCN(Cc2ccccc2)CC1	none
COc1cccc(NC(=O)/C=C/c2ccccc2[N+](=O)[O-])c1	none
CCN(CC)C(=O)Cn1cnc([N+](=O)[O-])n1	none
CCOC(=O)C1(Cc2ccc(Cl)cc2)CCN(Cc2cnc(N)nc2)CC1	L major viab 53.2 (no result: HCT116 bCat-KO, PTEN del growth)
CCOC(=O)N1CCC(NCCNC(=O)c2ccccc2Cl)CC1	L major viab 84
COc1ccc(-c2cnnc(N/N=C/c3ccc(O)c(OC)c3)n2)cc1	L major viab 53.6
COC(=O)c1cc(=O)n(Cc2ccc3c(c2)OCO3)c(=Nc2ccccc2)s1	L major viab 82
CCCCOC(=O)c1ccc(NC(=O)/C=C/c2cccs2)cc1	none
c1csc(C(c2nnnn2C2CCCC2)N2CCOCC2)c1 (stereo not given)	none
Cc1ccc2c(c1)C(c1ccncc1)=NNC(c1ccc(F)cc1)=N2	none (no result: HCT116 bCat-KO, PTEN del growth)
Cc1ccc(SCC(=O)N2CCOCC2)cc1	none
OCCNc1nc(Nc2ccccc2)nc2ccccc12	L major viab 99.7
S=C(NCc1cccnc1)Nc1ccc(Cl)c(Cl)c1	L major viab 98.1
Cc1cccc(Cn2c(C)nc3c(N)c(C)c(C)cc32)c1	none (no result: HCT116 bCat-KO, PTEN del growth)
Oc1c(C(c2ccccn2)N2CCCCC2)cc(Cl)c2cccnc12 (stereo not given)	L major viab 74 (no result: HCT116 bCat-KO, PTEN del growth)
CCOC(=O)Cn1c(=N)n(CCOc2ccc(OC)cc2)c2ccccc21	none
CC(NC(=S)NCc1ccc(F)cc1)C12CC3CC(CC(C3)C1)C2 (stereo not given)	none (no result: HCT116 bCat-KO, PTEN del growth)
CCOC(=O)Nc1ccc2c(CN3C(=O)NC4(CCCC4)C3=O)cc(=O)oc2c1	none
Fc1ccc(NC(=S)N2CCc3ccccc3C2)c(F)c1	none (no result: HCT116 bCat-KO, PTEN del growth)
Cn1cnc([N+](=O)[O-])c1Oc1ccc2ccccc2c1	L major viab 81
CCOC(=O)C1(CCCc2ccccc2)CCN(C(=O)c2ccoc2)CC1	none (no result: HCT116 bCat-KO, PTEN del growth)
Cc1ccc(C)n1-c1nccc(-c2ccco2)n1	none (no result: HCT116 bCat-KO, PTEN del growth)
COc1cc(N2CCCC2)c(OC)cc1/C=C1/NC(=S)NC1=O	L major viab 96
Nc1cccc(C(=O)Nc2ccc3nc(-c4cccnc4)[nH]c3c2)c1	none
Cn1nc(C(=O)OCC(=O)NC2CCS(=O)(=O)C2)c2ccccc2c1=O (stereo not given)	none (no result: HCT116 bCat-KO, PTEN del growth)
COc1cc(/C=N/Nc2nc(N3CCCC3)nc(N3CCCC3)n2)ccc1O	L major viab 97.0
BrC(=C\c1ccccc1)/C=N/Nc1nc(N2CCOCC2)nc(N2CCOCC2)n1	L major viab 86
Cc1ccnn1CC(=O)N/N=C/c1ccc2c(c1)OCO2	none
Cn1c(NC(=O)c2cccnc2)nc2ccccc21	TNAP inh noacc 68.7

Screening results deposited in PubChem BioAssay by several laboratories.
